Experimental data reported in ChEMBL document CHEMBL2150886, “Synthesis of [3β-acetoxy-urs-12-en-28-oyl]-1-monoglyceride and investigation on its anti tumor effects against BGC-823” (Bioorg Med Chem, 2011).

Columns and labels:
BGC-823 [1] = test: Antitumor activity against human BGC823 cells xenografted in nude mouse assessed as reduction in tumor volume at 8 mg/kg, iv dosed 5 times; type: functional; parameters: scale not given: the % may be the effect or the level left
Procedure, shortened: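 Male nude mice (5 weeks, 18–22 g) inoculated subcutaneously with 1 × 10⁷ BGC-823 cells. At about 200 mm³ tumours, animals were randomised into four groups of eight. Each received 0.2 mL iv by tail vein; controls got 0.9% saline. Tumour volume was measured daily as 0.5 × length × width²; tumours were weighed at the end. Values are mean ± SD, n = 8.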

Mus musculus [2] = test: Toxicity in human BGC823 cells xenografted nude mouse assessed as body weight changes at 8 mg/kg, iv treated […] on day 1, 4, 7, 10, 13 and day 16 post tumor implant (reference value: 20.12 +/- 1.52 grams); type: organism-based, BGC-823; parameters: dose 8 mg/kg, route intravenous; details: in vivo
BGC-823 [3] = test: Cytotoxicity against human BGC823 cells by MTT assay; type: functional, cell-based
Procedure, shortened: (§1)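 Cells were grown in RPMI-1640 with 10% heat-inactivated FCS at 37 °C under 5% CO₂, seeded at 5 × 10³ per well and left 24 h. Compounds in DMSO were diluted in medium to 0.5% final DMSO; controls received 0.5% DMSO. Exposure was 24–72 h, followed by MTT for 4 h, formazan dissolved in DMSO, and A570. Six wells per sample; IC₅₀ taken at 50% inhibition; ≥3 repeats.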

Mus musculus [4] = test: Toxicity in human BGC823 cells xenografted nude mouse assessed as body weight changes at 8 mg/kg, iv treated 5 times on day 1, 4, 7, 10 and day 13 post tumor implant (reference value: 20.21 +/- 1.83 grams); type: organism-based, BGC-823; parameters: dose 8 mg/kg, route intravenous; details: in vivo
Mus musculus [5] = test: Toxicity in human BGC823 cells xenografted nude mouse assessed as body weight changes at 8 mg/kg, iv treated 4 times on day 1, 4, 7 and 10 post tumor implant (reference value: 20.54 +/- 1.45 grams); type: organism-based, BGC-823; parameters: dose 8 mg/kg, route intravenous; details: in vivo
[6] = Cytotoxicity against human GES-1 cells incubated for 48 hrs by MTT assay; type: cell-based; details: GES1, 48 h; procedure, shortened: as §1
HT-29 = test: Cytotoxicity against human HT-29 cells incubated for 48 hrs by MTT assay; type: functional, cell-based; details: HT-29, 48 h; procedure, shortened: as §1
Mus musculus [7] = test: Toxicity in human BGC823 cells xenografted nude mouse assessed as body weight changes at 8 mg/kg, iv treated on day 1 post tumor implant (reference value: 19.69 +/- 1.21 grams); type: organism-based, BGC-823; parameters: dose 8 mg/kg, route intravenous; details: in vivo
Mus musculus [8] = test: Toxicity in human BGC823 cells xenografted nude mouse assessed as body weight changes at 8 mg/kg, iv treated 2 times on day 1 and day 4 post tumor implant (reference value: 20.58 +/- 1.35 grams); type: organism-based, BGC-823; parameters: dose 8 mg/kg, route intravenous; details: in vivo
Mus musculus [9] = test: Toxicity in human BGC823 cells xenografted nude mouse assessed as body weight changes at 8 mg/kg, iv treated 3 times on day 1, day 4 and day 7 post tumor implant (reference value: 20.79 +/- 1.29 grams); type: organism-based, BGC-823; parameters: dose 8 mg/kg, route intravenous; details: in vivo
HepG2 = test: Cytotoxicity against human HepG2 cells incubated for 48 hrs by MTT assay; type: functional, cell-based; details: HepG2, 48 h; procedure, shortened: as §1

Row | SMILES | Activity (BGC-823 [1]) | Activity (Mus musculus [2]) | IC50 (BGC-823 [3]) | Activity (Mus musculus [4]) | Activity (Mus musculus [5]) | IC50 [6] | IC50 (HT-29) | Activity (Mus musculus [7]) | Activity (Mus musculus [8]) | Activity (Mus musculus [9]) | IC50 (HepG2)
1 | CC(=O)O[C@H]1C(=O)[C@@]2(C)[C@H]([C@H](OC(=O)c3ccccc3)[C@]3(O)C[C@H](OC(=O)[C@H](O)[C@@H](NC(=O)c4ccccc4)c4ccccc4)C(C)=C1C3(C)C)[C@]1(OC(C)=O)CO[C@@H]1C[C@@H]2O [PACLITAXEL] | 15.2% | 20.25 g | 33.1 µM | 20.17 g | 20.13 g | 106 µM | < 10 µM | 18.76 g | 19.72 g | 19.7 g | –
2 | CC(=O)O[C@H]1CC[C@]2(C)[C@H]3CC=C4[C@@H]5[C@@H](C)[C@H](C)CC[C@]5(C(=O)O)CC[C@@]4(C)[C@]3(C)CC[C@H]2C1(C)C [O-ACETYLURSOLIC ACID] | – | – | 19.4 µM | – | – | 92.9 µM | 23.9 µM | – | – | – | 37.7 µM
3 | C[C@H]1[C@H](C)CC[C@]2(C(=O)O)CC[C@]3(C)C(=CC[C@@H]4[C@@]5(C)CC[C@H](O)C(C)(C)[C@@H]5CC[C@]43C)[C@H]12 [URSOLIC ACID] | – | – | 23 µM | – | – | 93.8 µM | 26.3 µM | – | – | – | –
4 | C[C@H]1[C@H](C)CC[C@]2(C(=O)OCC(O)CO)CC[C@]3(C)C(=CC[C@@H]4[C@@]5(C)CC[C@H](O)C(C)(C)[C@@H]5CC[C@]43C)[C@H]12 (some centres undefined) | – | – | 20.5 µM | – | – | 154 µM | – | – | – | – | 44.2 µM
5 | CC(=O)O[C@H]1CC[C@]2(C)[C@H]3CC=C4[C@@H]5[C@@H](C)[C@H](C)CC[C@]5(C(=O)OCCO)CC[C@@]4(C)[C@]3(C)CC[C@H]2C1(C)C | – | – | 17.2 µM | – | – | 137 µM | 23.6 µM | – | – | – | 29.8 µM
